The source of these data is ChEMBL document CHEMBL1154933, “2-Aminothiadiazole inhibitors of AKT1 as potential cancer therapeutics” (Bioorg Med Chem Lett, 2010).

Data set [1] in a line: Inhibition of PKA.
The target of data set [2] is Cyclin-dependent kinase 2 (Homo sapiens, UniProt P24941). As to the kind of experiment: Inhibition of CDK2.
For data set [3], the target named is T1, RAC-alpha serine/threonine-protein kinase (Homo sapiens, UniProt P31749). As to the kind of experiment: Inhibition of AKT1 after 10 mins by [gamma33]ATP assay.
The nature of data set [4]: Half life in Sprague-Dawley rat at 1 mg/kg, iv. It counts as ADME, organism-based. Also on record: dose 1 mg/kg, route intravenous. The settings on record: in vivo. A digest of the protocol: (§1)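 Male Sprague-Dawley rats, n = 3, given a single iv dose in 100% DMSO, at 1 mg/kg or 2 mg/kg depending on compound. Clearance, half-life and steady-state volume of distribution were taken from plasma exposure after the iv dose.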

The target in data set [5] is T1, RAC-alpha serine/threonine-protein kinase. Put plainly: Inhibition of human AKT1 in human MDA-MB-468 cells assessed as phosphorylation-mediated nuclear translocation of GFP-tagged FKHRL1 by fluorescence microscopy. It counts as cell-based. A digest of the protocol:
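MDA-MB-468 cells stably expressing GFP-tagged FKHRL1 were treated with threefold serial dilutions of compound. Nuclear translocation of the fusion protein was scored by fluorescence microscopy. Mean ± SD where n ≥ 3, some values from a single run.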

Data set [6] in a line: Clearance in Sprague-Dawley rat at 1 mg/kg, iv. It counts as ADME, organism-based. Set-up: dose 1 mg/kg, route intravenous. The settings on record: in vivo. In short, it runs like this: as §1
Data set [7] is described as follows: Volume of distribution at steady state in Sprague-Dawley rat at 1 mg/kg, iv. It counts as ADME, organism-based. Also on record: dose 1 mg/kg, route intravenous. Conditions: in vivo, read-out: Vdss. In short, it runs like this: as §1
A short description of data set [8]: Selectivity ratio of IC50 for CDK2 to IC50 for AKT1.
Data set [9] deals with T1, RAC-alpha serine/threonine-protein kinase. As to the kind of experiment: Inhibition of human AKT1 in human U87MG cells assessed as PRAS40 phosphorylation after 1 hr by ELISA. It counts as cell-based, U-87MG ATCC. A digest of the protocol: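 U87MG cells in 5% FBS medium were incubated with threefold serial dilutions of inhibitor for 1 h at 37 °C, then lysed. Phospho-PRAS40 (Thr246) was quantified by ELISA and normalized to total PRAS40. Mean ± SD where n ≥ 3.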

Data set [10] has as its system Mus musculus. As to the kind of experiment: Inhibition of HGF-stimulated AKT signaling pathway in BALB/c mouse liver assessed as reduction in phosphorylated FKHRL1 level at 30 mg/kg, ip dosed up to 6 hrs before HGF challenge and measured after 5 mins by Western blot analysis. It counts as functional, organism-based. Set-up: dose 30 mg/kg.
The nature of data set [11]: Half life in Sprague-Dawley rat at 2 mg/kg, iv. It counts as ADME, organism-based. Set-up: dose 2 mg/kg, route intravenous. The settings on record: in vivo. A digest of the protocol: as §1
A short description of data set [12]: Volume of distribution at steady state in Sprague-Dawley rat at 2 mg/kg, iv. The data set is classed as ADME, organism-based. Set-up: dose 2 mg/kg, route intravenous. Conditions: in vivo, read-out: Vdss. In short, it runs like this:
as §1

A short description of data set [13]: Cytotoxicity against human U87MG cells after 3 days by alamar blue staining. It counts as functional, cell-based, U-87MG ATCC. Conditions: U-87 MG, 72 h. A digest of the protocol: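 U-87 glioblastoma cells seeded at 6000 cells/well and exposed to compound over a concentration series for 3 days. Viability read by alamarBlue staining, run in triplicate, and EC50 derived.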

A short description of data set [14]: Clearance in Sprague-Dawley rat at 2 mg/kg, iv. The settings on record: in vivo. Set-up: dose 2 mg/kg, route intravenous. It counts as ADME, organism-based. A digest of the protocol:
as §1

In data set [15] the target is T2, Serine/threonine-protein kinase Sgk1 (Homo sapiens, UniProt O00141).
T2 sequence (O00141 whole entry): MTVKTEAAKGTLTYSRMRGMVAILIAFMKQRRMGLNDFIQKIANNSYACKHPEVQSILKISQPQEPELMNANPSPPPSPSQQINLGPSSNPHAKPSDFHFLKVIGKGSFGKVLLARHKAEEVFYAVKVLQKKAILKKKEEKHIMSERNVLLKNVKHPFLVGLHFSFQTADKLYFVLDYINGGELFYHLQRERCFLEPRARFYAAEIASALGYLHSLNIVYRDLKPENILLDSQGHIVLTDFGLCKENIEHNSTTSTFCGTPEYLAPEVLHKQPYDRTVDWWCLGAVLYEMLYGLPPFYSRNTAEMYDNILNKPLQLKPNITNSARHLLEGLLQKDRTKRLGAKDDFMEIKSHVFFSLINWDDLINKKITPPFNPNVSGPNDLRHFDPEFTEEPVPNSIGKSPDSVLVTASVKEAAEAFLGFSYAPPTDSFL
As to the kind of experiment: Inhibition of SGK1.

For data set [16], the system named is Mus musculus. Put plainly: Inhibition of HGF-stimulated AKT signaling pathway in BALB/c mouse liver assessed as reduction in phosphorylated FKHRL1 level ip dosed 1 hr before HGF challenge and measured after 5 mins by Western blot analysis. It counts as functional, organism-based.
A short description of data set [17]: Oral bioavailability in Sprague-Dawley rat at 10 mg/kg. It counts as ADME, organism-based. The settings on record: in vivo. A digest of the protocol: (§2)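 Male Sprague-Dawley rats, n = 3, dosed orally at 10 mg/kg in 25% PEG 400/[…]. Cmax was taken from the oral exposure. Bioavailability was derived against the separate iv arm, which was 2 mg/kg in 100% DMSO.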

Data set [18] can be described thus: Cmax in Sprague-Dawley rat at 10 mg/kg, po. The settings on record: in vivo. Set-up: dose 10 mg/kg, route oral. It counts as ADME, organism-based. In short, it runs like this:
as §2

Activity calls are given as the source filed them. The rule behind the calls is not given here. Bounds are passed on as bounds.

T1 sequence (P31749 whole entry): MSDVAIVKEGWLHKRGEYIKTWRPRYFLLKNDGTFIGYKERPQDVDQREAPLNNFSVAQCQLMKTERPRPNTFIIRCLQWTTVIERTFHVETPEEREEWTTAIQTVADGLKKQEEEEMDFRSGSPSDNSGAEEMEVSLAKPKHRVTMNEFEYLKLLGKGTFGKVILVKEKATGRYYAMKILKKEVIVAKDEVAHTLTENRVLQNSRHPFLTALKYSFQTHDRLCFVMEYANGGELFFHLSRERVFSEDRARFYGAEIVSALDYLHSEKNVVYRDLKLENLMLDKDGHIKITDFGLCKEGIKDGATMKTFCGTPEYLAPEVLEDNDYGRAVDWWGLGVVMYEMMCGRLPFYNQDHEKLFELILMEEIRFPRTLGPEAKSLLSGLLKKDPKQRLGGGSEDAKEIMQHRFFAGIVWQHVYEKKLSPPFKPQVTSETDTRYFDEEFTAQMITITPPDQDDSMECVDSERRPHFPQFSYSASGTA

`Cc1n[nH]c2ccc(-c3nnc(NC[C@@H](N)Cc4ccc(F)c(F)c4)s3)cc12`: the values for the half-maximal inhibitory concentration (IC50) in data set [1], in [2] and in data set [3] were 27 nM, 19 nM and 14 nM, respectively.
Regarding `N[C@H](CNc1nnc(-c2ccc3[nH]nc(-c4ccccc4)c3c2)s1)Cc1cccc(C(F)(F)F)c1`, the half-maximal inhibitory concentration (IC50) was determined as 368 nM in data set [1], 79 nM in data set [2] and 413 nM in data set [3].
Take `Cc1n[nH]c2ccc(-c3nnc(NC[C@@H](N)Cc4cccc(C(F)(F)F)c4)s3)cc12`: the IC50 in data set [1] came out at 6.5 nM; in [2], 35 nM; in data set [3], 6.1 nM.
`Cc1n[nH]c2ccc(-c3nnc(NC[C@H](N)Cc4ccccc4)s3)cc12`: in [3], the IC50 is > 2200 nM.
Take `N[C@H](CNc1nnc(-c2ccc3[nH]ncc3c2)s1)Cc1cccc(C(F)(F)F)c1`: the IC50 stood at 117 nM in [1] and 25 nM in [3].
`CCc1n[nH]c2ccc(-c3nnc(NC[C@@H](N)Cc4ccccc4)s3)cc12` displayed a half-inhibitory concentration (IC50) in data set [3] of 370 nM.
Consider `N[C@H](CNc1nnc(-c2ccc3[nH]ncc3c2)s1)Cc1ccc(Cl)cc1`, for which the half-maximal inhibitory concentration (IC50) turned out to be 157 nM in data set [1], 41 nM in [2] and 24 nM in data set [3].
In the case of `N[C@H](CNc1nnc(-c2ccc3[nH]nc(C4CC4)c3c2)s1)Cc1ccc(C(F)(F)F)cc1`, the values for the IC50 in [1], in data set [2] and in data set [3] were 237 nM, 135 nM and 181 nM, respectively.
On the same counts, the results for `Cc1n[nH]c2ccc(-c3nnc(NC[C@@H](N)Cc4ccccc4Cl)s3)cc12` are 106 nM, 57 nM and 47 nM.
Consider `Cc1n[nH]c2ccc(-c3nnc(NC[C@@H](N)Cc4ccc(Cl)cc4)s3)cc12`, for which the half-maximal inhibitory concentration (IC50) in data set [1] was found to be 11 nM; in [2] it was 72 nM; in data set [3], 8.9 nM.
On the same counts, the results for `Cc1cc2cc(-c3nnc(NC[C@@H](N)Cc4ccc(C(F)(F)F)cc4)s3)ccc2cn1` are 274 nM, 607 nM and 280 nM.
On the same counts, the results for `Cc1n[nH]c2ccc(-c3nnc(NC[C@@H](N)Cc4cccc(Cl)c4)s3)cc12` are 15 nM, 17 nM and 19 nM.
With `Cc1n[nH]c2ccc(-c3nnc(NC[C@@H](N)Cc4cccc(F)c4)s3)cc12`, the IC50 in [1] amounted to 230 nM; in data set [3], 38 nM.
Regarding `N[C@H](CNc1nnc(-c2ccc3[nH]ncc3c2)s1)Cc1ccc(C(F)(F)F)cc1`, the IC50 in data set [1] is 108 nM; in data set [2] it was 24 nM; in data set [5], 154 nM; in data set [3] it was 6 nM; in [9] it was 444 nM. Also, the half-life in data set [4] is 2.5 h. The clearance in data set [6] was 81.7 mL/min/kg. The Vd in [7] is 13.3 L/kg. For the same compound, in data set [8], the Ratio IC50 was found to be 4.
Regarding `N[C@H](CNc1nnc(-c2ccc3cnccc3c2)s1)Cc1ccc(C(F)(F)F)cc1`, the 50% inhibitory concentration (IC50) in [1] turned out to be 8 nM; in data set [2], 53 nM; in data set [5], 695 nM; in data set [3], 3 nM; in [15] it was 2200 nM; in [9] it was 247 nM. Further, the inhibition result in [10] is “Active”. In data set [11], the half-life was 3.8 h. The Vd in data set [12] is 3.8 L/kg. This compound also gave an EC50 in data set [13] of 380 nM. For the same compound, the Ratio IC50 in data set [8] is 20. Also, the clearance in data set [14] is 25 mL/min/kg. Also, the inhibition result in [16] was “Dose-dependent effect”. The bioavailability in data set [17] amounted to 20%. In data set [18], this compound came in with a Cmax of 430 ng/mL.
`Cc1n[nH]c2ccc(-c3nnc(NC[C@@H](N)Cc4ccc(Cl)cc4Cl)s3)cc12`: the IC50 was 43 nM in data set [1], 70 nM in [2] and 18 nM in data set [3].
For `Cc1n[nH]c2ccc(-c3nnc(NC[C@@H](N)Cc4ccccc4F)s3)cc12` the same measures were 215 nM, 104 nM and 198 nM.
As for `Cc1n[nH]c2ccc(-c3nnc(NC[C@@H](N)Cc4ccccc4C(F)(F)F)s3)cc12`, the IC50 in data set [1] is 247 nM; in [2], 198 nM; in data set [3], 491 nM.
On the same counts, the results for `Cc1n[nH]c2ccc(-c3nnc(NC[C@@H](N)Cc4ccccc4)s3)cc12` are 54 nM, 72 nM and 76 nM.
For the compound `N[C@H](CNc1nnc(-c2ccc3[nH]ncc3c2)s1)Cc1ccc(Cl)cc1Cl`, the half-maximal inhibitory concentration (IC50) was 158 nM in data set [1], 323 nM in [2] and 40 nM in data set [3]. Besides, the Ratio IC50 in data set [8] came out at 8.
Regarding `Cc1n[nH]c2ccc(-c3nnc(NC[C@@H](N)Cc4ccc(C(F)(F)F)cc4)s3)cc12`, the half-maximal inhibitory concentration (IC50) in data set [1] stood at 13 nM; in [2], 17 nM; in data set [5], 333 nM; in [3] it was 5.5 nM; in data set [9] it was 357 nM. For the same compound, the half-life in data set [4] is 4.1 h. In data set [6], this compound gave a clearance of 46.7 mL/min/kg. The Vd in data set [7] amounted to 13.7 L/kg.
On to `N[C@H](CNc1nnc(-c2ccc3[nH]ncc3c2)s1)Cc1ccc(F)cc1`, for which the half-maximal inhibitory concentration (IC50) in data set [1] was 373 nM; in [2] it was 74 nM; in [3], 368 nM.
